Consider 31 compounds from PubChem BioAssay AID652011 (Sanford-Burnham Center for Chemical Genomics, 2013).

Several values for one entry are separate records, joined by “and”; a condition that tells them apart may be missing. Equal entries are not always repeated.

Chain of Endothelial PAS domain-containing protein 1 (Homo sapiens) (Q99814 whole entry, looked up, the tested form may be a part): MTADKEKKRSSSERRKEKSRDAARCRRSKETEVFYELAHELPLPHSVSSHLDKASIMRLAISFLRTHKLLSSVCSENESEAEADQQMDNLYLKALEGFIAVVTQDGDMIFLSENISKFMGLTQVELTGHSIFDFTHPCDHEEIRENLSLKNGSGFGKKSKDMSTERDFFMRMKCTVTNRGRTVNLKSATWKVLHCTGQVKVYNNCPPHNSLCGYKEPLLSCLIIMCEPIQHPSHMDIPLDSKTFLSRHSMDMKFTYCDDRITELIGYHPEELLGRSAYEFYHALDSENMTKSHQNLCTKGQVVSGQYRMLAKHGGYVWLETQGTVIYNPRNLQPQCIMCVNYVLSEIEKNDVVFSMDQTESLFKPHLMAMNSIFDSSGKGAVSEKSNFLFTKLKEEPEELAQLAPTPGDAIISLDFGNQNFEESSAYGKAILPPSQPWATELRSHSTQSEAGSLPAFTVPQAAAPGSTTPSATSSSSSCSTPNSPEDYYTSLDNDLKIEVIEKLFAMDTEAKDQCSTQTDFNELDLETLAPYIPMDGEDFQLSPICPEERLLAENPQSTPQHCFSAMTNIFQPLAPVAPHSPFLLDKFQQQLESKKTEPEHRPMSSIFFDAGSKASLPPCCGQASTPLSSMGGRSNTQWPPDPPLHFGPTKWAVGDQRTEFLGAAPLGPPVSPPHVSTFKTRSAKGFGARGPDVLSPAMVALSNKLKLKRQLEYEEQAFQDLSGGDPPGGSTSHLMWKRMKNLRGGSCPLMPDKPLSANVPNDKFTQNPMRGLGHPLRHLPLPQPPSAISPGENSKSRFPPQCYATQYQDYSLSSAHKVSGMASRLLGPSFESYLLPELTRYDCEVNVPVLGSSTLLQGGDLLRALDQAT

This test has as its target Endothelial PAS domain-containing protein 1 (Homo sapiens) (UniProt Q99814). Description: HIF reporter inhibition across pancreatic and renal lines – cell-based, luminescence, MIAPaCa-2, 786-0, panel, SAR follow-up (AID 652011). The note with it: MIAPaCa-2/PANC HIF reporter, luciferase luminescence, desferoxamine, overnight, HIF2a PANC, run 1; at 99 µM (top of the series). In a few lines: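 Reagent: Desferoxamine added before compound | Doses: Compounds from 10 mM and 0.3125 mM stocks, 1% DMSO final | Times: Overnight seeding and compound exposure, 37 °C, 5% CO2, 10-min detection | Measured by: One-Glo luciferase luminescence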
On to `CCc1ccc(-c2noc(CCC(=O)NC3CC3)n2)cc1`, for which the inhibition (commonly the change of the read-out against control, counted positive when it falls) was -19.4%. Consider `CCCCc1ccc(-c2noc(CCC(=O)NC(C)(C)C)n2)cc1`, for which the inhibition was 62.8%. For `COC(=O)CCc1nc(-c2ccc(C(C)(C)C)cc2)no1`, the inhibition amounted to 123%. As for `O=C(O)CCc1nc(-c2ccccc2)no1`, the inhibition stood at 25.2%. Regarding `CCNC(=O)CCc1nc(-c2ccccc2Cl)no1`, the inhibition worked out at 26%. As for `CCNC(=O)CCc1nc(-c2cccc(C)c2)no1`, the inhibition was -22.1%. As for `CC(C)(C)c1ccc(-c2noc(CCC(=O)NC3CCCCC3)n2)cc1`, the inhibition worked out at 93.4%. As for `CCCCc1ccc(-c2noc(CCC(=O)NCC)n2)cc1`, the inhibition was -29.8%.

For `CCCCc1ccc(-c2noc(CCC(=O)NC)n2)cc1`, the inhibition was -53%. The figure for `CC(C)(C)c1ccc(-c2noc(CCC(=O)Nc3cccnc3)n2)cc1` is 118%; for `CCC(C)NC(=O)CCc1nc(-c2ccccc2)no1` (stereo unspecified) it is 63.6%. For the compound `CNC(=O)CCc1nc(-c2ccc(F)cc2)no1`, the inhibition is -27.1%. With `CCc1ccc(-c2noc(CCC(=O)NC(C)(C)C)n2)cc1`, the inhibition was -42.9%. `CCc1ccc(-c2noc(CCC(=O)NC(C)CC)n2)cc1` (stereo unspecified): the inhibition was -89.5%. The figure for `C=CCNC(=O)CCc1nc(-c2ccc(C(C)(C)C)cc2)no1` is 56.7%; for `CCCCc1ccc(-c2noc(CCC(=O)NC3CC3)n2)cc1` it is -40.8%. The figure for `CC(C)CNC(=O)CCc1nc(-c2ccc(C(C)(C)C)cc2)no1` is 63.8%; for `CC(C)NC(=O)CCc1nc(-c2ccc(C(C)(C)C)cc2)no1` it is 80.3%; for `CCCCc1ccc(-c2noc(CCC(=O)NC(C)CC)n2)cc1` (stereo unspecified) it is 45.6%. On to `CCNC(=O)CCc1nc(-c2ccc(CC)cc2)no1`, for which the inhibition was -29.7%. Regarding `COc1cccc(NC(=O)CCc2nc(-c3ccc(C(C)(C)C)cc3)no2)c1`, the inhibition stood at 118%.

Consider `CC(C)(C)c1ccc(-c2noc(CCC(=O)O)n2)cc1`, for which the inhibition is 119%. The figure for `CC(C)(C)c1ccc(-c2noc(CCC(=O)NC3CCC3)n2)cc1` is 108%. For `CNC(=O)CCc1nc(-c2ccc(C(C)(C)C)cc2)no1`, the inhibition was 65.3%.

As for `CC(C)(C)c1ccc(-c2noc(CCC(=O)NC3CC3)n2)cc1`, the inhibition amounted to 53.7%. Regarding `CNC(=O)CCc1nc(-c2ccc(C(C)C)cc2)no1`, the inhibition is 24%. The figure for `CCNC(=O)CCc1nc(-c2ccc(C(C)C)cc2)no1` is -50.6%; for `CC(C)(C)c1ccc(-c2noc(CCC(=O)Nc3ccccc3)n2)cc1` it is 116%.

With `O=C(CCc1nc(-c2ccccc2)no1)NC1CC1`, the inhibition is 66%. Regarding `CC(C)(C)NC(=O)CCc1nc(-c2ccccc2)no1`, the inhibition was 35.7%. Take `CCNC(=O)CCc1nc(-c2ccc(C(C)(C)C)cc2)no1`: the inhibition was 17.6% and 9.6%.
